Results as given in ChEMBL document CHEMBL4689842, “EUbOPEN Chemogenomics Library wave 1” (2021).

System: Fibroblast
Assay: Multiplex assay against human fibroblast
Type: toxicity, cell-based
Summary of the method: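 Live cells were stained at seeding with Hoechst33342, BioTracker Green Microtubule Cytoskeleton Dye, MitoTracker Red and Annexin V Alexa Fluor 680, then imaged on a CQ1 microscope at 37°C and 5% CO2 after compound addition. CellPathfinder machine-learning gating split cells into Hoechst high-intensity objects or normal cells. Normal cells were split into healthy, pyknosed or fragmented nuclei, and pyknosed cells into mitotic or apoptotic. Tubulin, mitochondrial-mass and membrane-permeability phenotypes are per cents of healthy-nucleus cells.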

[1] = 12 h, 1 µM, compound concentration 1 uM, replicate 1
[2] = 12 h, 1 µM, compound concentration 1 uM, replicate 2
[3] = 12 h, 10 µM, compound concentration 10 uM, replicate 1
[4] = 12 h, 10 µM, compound concentration 10 uM, replicate 2
[5] = 24 h, 1 µM, compound concentration 1 uM, replicate 1
[6] = 24 h, 1 µM, compound concentration 1 uM, replicate 2
[7] = 24 h, 10 µM, compound concentration 10 uM, replicate 1
[8] = 24 h, 10 µM, compound concentration 10 uM, replicate 2
[9] = 48 h, 1 µM, compound concentration 1 uM, replicate 1
[10] = 48 h, 1 µM, compound concentration 1 uM, replicate 2
[11] = 48 h, 10 µM, compound concentration 10 uM, replicate 1
[12] = 48 h, 10 µM, compound concentration 10 uM, replicate 2

Cc1ccc(C)c(Oc2ccncc2C(=O)N2CCN(C3CC3)c3ccccc32)c1
Population Apoptotic (%) [1]: 75%
Population Fragmented Nuclei (%) [1]: 20%
Population Healthy Nuclei (%) [1]: 58%
Population Hoechst High Intensity Objects (%) [1]: 13%
Population Normal (%) [1]: 86%
Total Cell Count [1]: 90
Population Apoptotic (%) [2]: 66%
Population Healthy Nuclei (%) [2]: 75%
Population Hoechst High Intensity Objects (%) [2]: 10%
Population Normal (%) [2]: 89%
Total Cell Count [2]: 73
Population Apoptotic (%) [3]: 59%
Population Fragmented Nuclei (%) [3]: 27%
Population Healthy Nuclei (%) [3]: 43%
Population Hoechst High Intensity Objects (%) [3]: 10%
Population Normal (%) [3]: 89%
Total Cell Count [3]: 178
Population Apoptotic (%) [4]: 33%
Population Fragmented Nuclei (%) [4]: 6%
Population Healthy Nuclei (%) [4]: 72%
Population Hoechst High Intensity Objects (%) [4]: 3%
Population Normal (%) [4]: 96%
Total Cell Count [4]: 59
Population Apoptotic (%) [5]: 52%
Population Fragmented Nuclei (%) [5]: 19%
Population Healthy Nuclei (%) [5]: 56%
Population Hoechst High Intensity Objects (%) [5]: 19%
Population Normal (%) [5]: 80%
Total Cell Count [5]: 88
Population Apoptotic (%) [6]: 42%
Population Fragmented Nuclei (%) [6]: 27%
Population Healthy Nuclei (%) [6]: 60%
Population Hoechst High Intensity Objects (%) [6]: 6%
Population Normal (%) [6]: 93%
Total Cell Count [6]: 71
Population Apoptotic (%) [7]: 55%
Population Fragmented Nuclei (%) [7]: 26%
Population Healthy Nuclei (%) [7]: 51%
Population Hoechst High Intensity Objects (%) [7]: 6%
Population Normal (%) [7]: 93%
Total Cell Count [7]: 189
Population Apoptotic (%) [8]: 53%
Population Healthy Nuclei (%) [8]: 66%
Population Hoechst High Intensity Objects (%) [8]: 7%
Population Normal (%) [8]: 92%
Total Cell Count [8]: 65
Population Apoptotic (%) [9]: 80%
Population Fragmented Nuclei (%) [9]: 23%
Population Healthy Nuclei (%) [9]: 57%
Population Hoechst High Intensity Objects (%) [9]: 11%
Population Normal (%) [9]: 88%
Total Cell Count [9]: 87
Population Apoptotic (%) [10]: 50%
Population Fragmented Nuclei (%) [10]: 24%
Population Healthy Nuclei (%) [10]: 72%
Population Normal (%) [10]: 84%
Total Cell Count [10]: 91
Population Apoptotic (%) [11]: 66%
Population Fragmented Nuclei (%) [11]: 40%
Population Healthy Nuclei (%) [11]: 52%
Population Hoechst High Intensity Objects (%) [11]: 9%
Population Normal (%) [11]: 91%
Total Cell Count [11]: 211
Population Apoptotic (%) [12]: 25%
Population Fragmented Nuclei (%) [12]: 42%
Population Healthy Nuclei (%) [12]: 54%
Population Hoechst High Intensity Objects (%) [12]: 7%
Population Normal (%) [12]: 92%
Total Cell Count [12]: 159

O=C(c1cc2c(cc1F)OC(c1ccc(F)cc1)(c1ccc(Cl)cc1Cl)O2)N1CCOCC1 (stereo not drawn)
Population Apoptotic (%) [1]: 51%
Population Fragmented Nuclei (%) [1]: 18%
Population Healthy Nuclei (%) [1]: 47%
Population Hoechst High Intensity Objects (%) [1]: 13%
Population Membrane Permeable-Phenotype (%) [1]: 19%
Population Mitochondria Different-Phenotype (%) [1]: 6%
Population Mitotic Cells (%) [1]: 48%
Population Normal (%) [1]: 86%
Population Pyknosed Nuclei (%) [1]: 34%
Population Tubulin-Different-Phenotype (%) [1]: 56%
Total Cell Count [1]: 112
Population Apoptotic (%) [2]: 50%
Population Healthy Nuclei (%) [2]: 68%
Population Hoechst High Intensity Objects (%) [2]: 7%
Population Membrane Permeable-Phenotype (%) [2]: 9%
Population Mitochondria Different-Phenotype (%) [2]: 12%
Population Mitotic Cells (%) [2]: 50%
Population Normal (%) [2]: 92%
Population Pyknosed Nuclei (%) [2]: 12%
Population Tubulin-Different-Phenotype (%) [2]: 15%
Total Cell Count [2]: 78
Population Apoptotic (%) [3]: 71%
Population Fragmented Nuclei (%) [3]: 31%
Population Healthy Nuclei (%) [3]: 29%
Population Hoechst High Intensity Objects (%) [3]: 12%
Population Membrane Permeable-Phenotype (%) [3]: 4%
Population Mitochondria Different-Phenotype (%) [3]: 43%
Population Mitotic Cells (%) [3]: 28%
Population Normal (%) [3]: 87%
Population Pyknosed Nuclei (%) [3]: 38%
Population Tubulin-Different-Phenotype (%) [3]: 17%
Total Cell Count [3]: 176
Population Fragmented Nuclei (%) [4]: 10%
Population Healthy Nuclei (%) [4]: 78%
Population Hoechst High Intensity Objects (%) [4]: 4%
Population Membrane Permeable-Phenotype (%) [4]: 47%
Population Mitochondria Different-Phenotype (%) [4]: 96%
Population Normal (%) [4]: 95%
Population Pyknosed Nuclei (%) [4]: 10%
Population Tubulin-Different-Phenotype (%) [4]: 100%
Total Cell Count [4]: 52
Population Apoptotic (%) [5]: 26%
Population Fragmented Nuclei (%) [5]: 17%
Population Healthy Nuclei (%) [5]: 61%
Population Hoechst High Intensity Objects (%) [5]: 18%
Population Membrane Permeable-Phenotype (%) [5]: 18%
Population Mitochondria Different-Phenotype (%) [5]: 12%
Population Mitotic Cells (%) [5]: 73%
Population Normal (%) [5]: 81%
Population Pyknosed Nuclei (%) [5]: 21%
Population Tubulin-Different-Phenotype (%) [5]: 50%
Total Cell Count [5]: 108
Population Apoptotic (%) [6]: 33%
Population Fragmented Nuclei (%) [6]: 5%
Population Healthy Nuclei (%) [6]: 88%
Population Hoechst High Intensity Objects (%) [6]: 10%
Population Membrane Permeable-Phenotype (%) [6]: 10%
Population Mitochondria Different-Phenotype (%) [6]: 15%
Population Mitotic Cells (%) [6]: 66%
Population Normal (%) [6]: 89%
Population Pyknosed Nuclei (%) [6]: 5%
Population Tubulin-Different-Phenotype (%) [6]: 21%
Total Cell Count [6]: 85
Population Apoptotic (%) [7]: 67%
Population Fragmented Nuclei (%) [7]: 32%
Population Healthy Nuclei (%) [7]: 32%
Population Hoechst High Intensity Objects (%) [7]: 12%
Population Membrane Permeable-Phenotype (%) [7]: 2%
Population Mitochondria Different-Phenotype (%) [7]: 81%
Population Mitotic Cells (%) [7]: 32%
Population Normal (%) [7]: 87%
Population Pyknosed Nuclei (%) [7]: 35%
Population Tubulin-Different-Phenotype (%) [7]: 16%
Total Cell Count [7]: 169
Population Apoptotic (%) [8]: 66%
Population Fragmented Nuclei (%) [8]: 8%
Population Healthy Nuclei (%) [8]: 62%
Population Hoechst High Intensity Objects (%) [8]: 6%
Population Membrane Permeable-Phenotype (%) [8]: 64%
Population Mitochondria Different-Phenotype (%) [8]: 100%
Population Mitotic Cells (%) [8]: 33%
Population Normal (%) [8]: 93%
Population Pyknosed Nuclei (%) [8]: 29%
Population Tubulin-Different-Phenotype (%) [8]: 100%
Total Cell Count [8]: 58
Population Apoptotic (%) [9]: 42%
Population Fragmented Nuclei (%) [9]: 31%
Population Healthy Nuclei (%) [9]: 50%
Population Hoechst High Intensity Objects (%) [9]: 11%
Population Membrane Permeable-Phenotype (%) [9]: 15%
Population Mitochondria Different-Phenotype (%) [9]: 11%
Population Mitotic Cells (%) [9]: 57%
Population Normal (%) [9]: 88%
Population Pyknosed Nuclei (%) [9]: 18%
Population Tubulin-Different-Phenotype (%) [9]: 43%
Total Cell Count [9]: 119
Population Apoptotic (%) [10]: 33%
Population Fragmented Nuclei (%) [10]: 18%
Population Healthy Nuclei (%) [10]: 73%
Population Hoechst High Intensity Objects (%) [10]: 12%
Population Membrane Permeable-Phenotype (%) [10]: 8%
Population Mitochondria Different-Phenotype (%) [10]: 5%
Population Mitotic Cells (%) [10]: 66%
Population Normal (%) [10]: 87%
Population Pyknosed Nuclei (%) [10]: 7%
Population Tubulin-Different-Phenotype (%) [10]: 37%
Total Cell Count [10]: 90
Population Apoptotic (%) [11]: 80%
Population Fragmented Nuclei (%) [11]: 33%
Population Healthy Nuclei (%) [11]: 42%
Population Hoechst High Intensity Objects (%) [11]: 14%
Population Membrane Permeable-Phenotype (%) [11]: 1%
Population Mitochondria Different-Phenotype (%) [11]: 70%
Population Mitotic Cells (%) [11]: 20%
Population Normal (%) [11]: 85%
Population Pyknosed Nuclei (%) [11]: 24%
Population Tubulin-Different-Phenotype (%) [11]: 6%
Total Cell Count [11]: 167
Population Apoptotic (%) [12]: 81%
Population Fragmented Nuclei (%) [12]: 34%
Population Healthy Nuclei (%) [12]: 56%
Population Hoechst High Intensity Objects (%) [12]: 12%
Population Membrane Permeable-Phenotype (%) [12]: 0%
Population Mitochondria Different-Phenotype (%) [12]: 90%
Population Mitotic Cells (%) [12]: 18%
Population Normal (%) [12]: 87%
Population Pyknosed Nuclei (%) [12]: 9%
Population Tubulin-Different-Phenotype (%) [12]: 3%
Total Cell Count [12]: 133
